Most compounds without a hit are left out; they make up all but 1.7% or so of the library.
PLCb3 inh: human PLC-beta3 inhibitors, primary screen, biochemical, fluorescence | inhibition, % at 12.2 µM | Purified PLC-beta3, fluorogenic substrate | 370,000 tested, 0.18% active | 1-phosphatidylinositol 4,5-bisphosphate phosphodiesterase beta-3 (Homo sapiens), Q01970; in the data active = inhibition above about 11%;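 note: 0% = median of compound wells on plate and 100% = full blocker control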
Target sequence (Q01970 whole entry, looked up): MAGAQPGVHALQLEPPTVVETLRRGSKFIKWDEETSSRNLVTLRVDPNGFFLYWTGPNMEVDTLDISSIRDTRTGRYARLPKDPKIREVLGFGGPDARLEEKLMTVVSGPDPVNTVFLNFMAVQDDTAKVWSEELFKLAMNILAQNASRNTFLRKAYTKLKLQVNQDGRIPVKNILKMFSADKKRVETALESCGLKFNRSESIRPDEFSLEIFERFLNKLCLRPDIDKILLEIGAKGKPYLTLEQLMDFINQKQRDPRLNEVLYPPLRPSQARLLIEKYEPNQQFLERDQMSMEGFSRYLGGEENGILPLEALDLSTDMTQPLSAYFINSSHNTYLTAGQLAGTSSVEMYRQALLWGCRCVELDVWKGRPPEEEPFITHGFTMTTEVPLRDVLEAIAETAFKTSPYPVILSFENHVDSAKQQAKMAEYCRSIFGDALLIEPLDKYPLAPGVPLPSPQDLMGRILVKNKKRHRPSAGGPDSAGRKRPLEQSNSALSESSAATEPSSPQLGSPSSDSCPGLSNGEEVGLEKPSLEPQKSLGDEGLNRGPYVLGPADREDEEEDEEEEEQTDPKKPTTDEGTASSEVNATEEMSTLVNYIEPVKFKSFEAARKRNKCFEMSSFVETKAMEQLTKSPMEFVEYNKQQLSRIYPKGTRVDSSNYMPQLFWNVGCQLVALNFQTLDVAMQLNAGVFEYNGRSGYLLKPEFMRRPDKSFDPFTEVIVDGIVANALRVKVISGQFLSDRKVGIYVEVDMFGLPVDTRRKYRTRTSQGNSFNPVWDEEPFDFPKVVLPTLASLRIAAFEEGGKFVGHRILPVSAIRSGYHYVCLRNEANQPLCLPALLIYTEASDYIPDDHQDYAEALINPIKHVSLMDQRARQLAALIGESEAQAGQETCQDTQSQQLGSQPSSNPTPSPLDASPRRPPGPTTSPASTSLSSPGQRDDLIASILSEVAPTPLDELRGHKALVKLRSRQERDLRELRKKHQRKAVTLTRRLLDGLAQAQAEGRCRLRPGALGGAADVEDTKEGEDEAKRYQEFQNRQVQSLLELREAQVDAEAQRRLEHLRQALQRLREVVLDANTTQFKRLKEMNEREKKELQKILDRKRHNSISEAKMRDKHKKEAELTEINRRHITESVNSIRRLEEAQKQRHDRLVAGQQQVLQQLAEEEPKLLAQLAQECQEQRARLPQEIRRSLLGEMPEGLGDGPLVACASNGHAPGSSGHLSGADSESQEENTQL
Rpn11 inh: Rpn11 (PSMD14) deubiquitinase inhibitors, primary screen, biochemical, fluorescence polarization, uHTS. 26S proteasome non-ATPase regulatory subunit 14 (Homo sapiens), O00487. human 26S proteasome, Ub4-pepOG fluorescence polarization; 20S core pre-blocked with epoxomicin. inhibition, % at 20 µM. 360,000 tested, 0.59% active. AID 588493, 2011;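 active = inhibition at 20 µM, scaled to each plate's controls, above about 33%, limit read from the data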
PLCg1 inh: PLC-gamma1 enzyme inhibitors, primary screen, biochemical, fluorescence, purified enzyme; 370,000 tested, 0.84% active; fluorogenic substrate; AID 720700, 2013; inhibition, % at 12.2 µM; in the data active = inhibition above about 9.5%
UCH37 DUB inh: inhibitors of human UCH37 deubiquitinase, primary screen, biochemical, Ub-AMC cleavage, fluorescence; Ubiquitin carboxyl-terminal hydrolase isozyme L5 (Homo sapiens), Q9Y5K5; purified proteasome/UCH37; inhibition, % (no concentration beside the values); 330,000 tested, 0.33% active; AID 588478, 2011;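 active = mean inhibition over replicate wells above about 20%, limit read from the data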;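 note: 0% = compound-free wells with enzyme and 100% = wells lacking proteasome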
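Assay system: Proteasome-bound UCH37. Buffer or medium: pH 7.4 Tris-HCl (50 mM) with ovalbumin, ATP-MgCl2, DTT. Incubation: 30 min preincubation with enzyme, 25 min cleavage at room temperature. Measured by: fluorescence, ex 355 nm, em 460 nm. Read-out basis: percent inhibition. Control set: wells without proteasome as full block, compound-free enzyme plus substrate as uninhibited.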
UCH37 reconfirm: retest of human UCH37 deubiquitinase inhibitors, confirmation, biochemical, Ub-AMC cleavage rate, fluorescence; shares compounds with UCH37 DUB inh; inhibition, % at 20 µM; 480 tested, 27% active; Proteasome-bound UCH37;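 active = average inhibition over replicates above about 50%, so the earlier screening hit is confirmed, limit read from the data; inactive = the rest, counted as false positives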;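 note: based on cleavage rate fitted by regression over a 30 min kinetic read; 0% = proteasome plus Ub-AMC and 100% = Ub-AMC without proteasome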
Rpn11 confirm: Rpn11 (PSMD14) deubiquitinase inhibitors, confirmation, biochemical, fluorescence polarization, single concentration; shares compounds with Rpn11 inh; purified human 26S proteasome, Ub4-pepOG fluorescence polarization; proteasome pretreated with epoxomicin; inhibition, % at 20 µM; 1,900 tested, 29% active
MMP-2 counter: MMP-2 enzyme inhibition, confirmation, counter-screen for RPN11 inhibitor project, biochemical, fluorescence, single concentration | shares compounds with Rpn11 inh | recombinant MMP-2, FRET peptide cleavage fluorescence | inhibition, % at 20 µM | 1,900 tested, 4% active | AID 602330, 2012;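 note: human MMP-2 activated beforehand with APMA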
Thrombin FP: bovine thrombin protease inhibition, confirmation, counter-screen for Rpn11 inhibitor project, biochemical, fluorescence polarization, single concentration | shares compounds with Rpn11 inh | bovine thrombin cleavage of Ub4-pepOG | inhibition, % at 20 µM | 1,900 tested, 13% active | AID 602333, 2012;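 active = mean inhibition at least 40% at 20 µM, or signal 3 deviations below plate average, so some actives read negative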;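 note: plate controls were thrombin with DMSO for no effect and buffer wells lacking thrombin for full effect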
PLCg1 ctr: PLC-gamma1 enzyme inhibitors, counter-screen for PLC-beta3 inhibitor project, biochemical, fluorescence. shares compounds with PLCg1 inh. purified PLC-gamma1, fluorogenic substrate. inhibition, % at 12.3 µM. 3,300 tested, 3.1% active. AID 743258, 2014; in the data active = inhibition above about 9.5%
PLCbeta3 conf: PLC-beta3 inhibitor confirmation, biochemical, fluorescence, purified enzyme; shares compounds with PLCg1 inh; inhibition, % at 12.3 µM; AID 743261, 2014; fluorogenic substrate fluorescence; 3,300 tested, 1% active; in the data active = inhibition above about 11%
* = called active by the depositor; i = inactive; . = not tested or not shown. Cut-off read from the data, not from the text of the source, unless noted: active = inhibition above about 40%; inactive = the rest.

SMILES	PLCb3 inh	Rpn11 inh	PLCg1 inh	UCH37 DUB inh	Rpn11 confirm	MMP-2 counter	Thrombin FP	others
CCOC(=O)c1c(C)n(C)c2cc(Br)c(OC)cc12	-0.7	-4.2	3.6	4.2	.	.	.
CC(=NNC(=O)c1cccc(S(=O)(=O)Nc2cccc(Cl)c2)c1)c1cccs1	.	.	.	1.8	.	.	.
Cc1ccc2nc(C)c(=NO)c(C)nc2c1	.	.	.	0.1	.	.	.
COc1ccc(Cc2c(N)nc(N)nc2N)cc1	0.1	-2.4	2.1	4.5	.	.	.
COc1cccc(C(C)=NNc2ncc(Cl)cc2Cl)c1	.	.	.	4.7	.	.	.
CC1=NN(c2ccc(C)c(C)c2)C(=O)C1C(c1cccc(O)c1)C1C(=O)N(c2ccc(C)c(C)c2)N=C1C (stereo not drawn)	5.4	14.3	16.1*	0.8	.	.	.	PLCg1 ctr=-0.2;PLCbeta3 conf=-1.2
COc1ccc(/C=C2/Sc3ccc(C(=O)NCCN4CCCCCC4)cc3NC2=O)cc1	-23.1	70.0*	-10.4	1.4	7.6	-40.3	-1.8
COc1cc(OC)c(C2CC(=O)N3CN(C)CSC3=C2C#N)cc1OC (stereo not drawn)	-19.4	6.0	-7.6	7.8	.	.	.
Cc1nc2ccc(Cl)cc2nc(C)c1=NO	.	.	.	2.3	.	.	.
Cc1c(Cl)cccc1NC(=O)COC(=O)c1c2c(nc3ccccc13)CCN(Cc1ccccc1)C2	-61.4	60.9*	-59.0	1.1	-22.0	-19.8	-3.8
COc1ccc(CCN2C(=O)C=CC2=O)cc1OC	-4.1	0.3	1.2	.	.	.	.
CCOC(=O)C1=C(C)OC2(O)c3ccccc3C(=O)C12O (stereo not drawn)	2.1	14.7	10.3*	79.3*	.	.	.	UCH37 reconfirm=71.9*;PLCg1 ctr=-1.9;PLCbeta3 conf=-3.8
CN1C(=O)/C(=C/C=C2/CCCN2C)N(C)C1=S	-2.0	46.7*	-2.6	34.3*	56.0*	-34.2	37.0	UCH37 reconfirm=29.4
CCCCOc1ccc2c(c1)/C(=C(\C(Cl)=C(Cl)Cl)[N+](=O)[O-])N2	-123.7	37.3*	-100.2	-6.3	-47.5	36.0	-62.5
COc1cc(OC)c(C(=O)Nc2cc(S(=O)(=O)N3CCOCC3)ccc2N2CCOCC2)cc1OC	6.0	-4.5	5.7	.	.	.	.
CC(OC(=O)c1ccc([N+](=O)[O-])s1)C(=O)Nc1ncc(Cl)cc1Cl (stereo not drawn)	1.7	1.3	3.7	57.5*	.	.	.	UCH37 reconfirm=4.1
Cc1ccc(C(=O)OCC(=O)NC2CCCCC2)o1	-4.9	-8.8	-1.9	.	.	.	.
CCCCCCCCCCCCCCCC[n+]1ccc(C(N)=O)cc1	5.2	67.2*	5.7	68.0*	14.7	-10.4	-18.4	UCH37 reconfirm=71.2*
Cc1cc(C(=O)NN=Cc2cccc(Cl)c2Cl)no1	.	.	.	1.7	.	.	.
O=C(O)c1cccc(NC2=C(n3nnc4ccccc43)C(=O)c3ccccc3C2=O)c1	-1.0	-1.8	2.4	52.3*	.	.	.	UCH37 reconfirm=54.6*
O=c1c2c(nc3cc(-c4ccccc4Cl)[nH]n13)CCS2	-126.6	56.3*	-98.1	-16.5	12.3	0.3	9.8
COC(=O)c1cc(C)nc2c1C(=O)C(=O)C=C2N1CCOCC1	-2.3	36.3	13.7*	100.2*	.	.	.	UCH37 reconfirm=100.4*;PLCg1 ctr=48.9*;PLCbeta3 conf=10.8*
O=[N+]([O-])c1cc(Cl)ccc1Sc1cccc2cccnc12	-26.8	3.0	3.8	4.7	.	.	.
O=C(CN1C(=O)/C(=C/c2ccco2)SC1=S)Nc1ccc(O)c(C(=O)O)c1	-25.9	81.2*	46.5*	10.9	16.5	10.2	9.2	PLCg1 ctr=36.5*;PLCbeta3 conf=-17.3
Cc1c(Cl)cccc1NC(=O)CCC(=O)NN=Cc1ccc[nH]1	.	.	.	3.6	.	.	.
SMILES	PLCb3 inh	Rpn11 inh	PLCg1 inh	UCH37 DUB inh	Rpn11 confirm	MMP-2 counter	Thrombin FP	others
Cc1cc(C)c(S(=O)(=O)N=C2C=C(SCC(=O)O)C(=O)c3ccccc32)cc1C	.	.	.	48.9*	.	.	.	UCH37 reconfirm=82.2*
CCOc1cc(/C=C/C(=O)c2ccc(OC)c(CN3CCOCC3)c2)cc(Br)c1O	-38.1	67.5*	-25.4	8.3	72.2*	2.2	79.9*
CCOc1ccc(S(=O)(=O)Nc2ccc(C(=O)NN=Cc3c(C)nn(-c4ccccc4)c3N3CCCC3)cc2)cc1	.	.	.	-8.8	.	.	.
Nc1ccc2c(c1)C(=O)C(=O)c1ccccc1-2	2.2	-0.1	53.4*	98.7*	.	.	.	UCH37 reconfirm=100.7*;PLCg1 ctr=50.8*;PLCbeta3 conf=9.2
COc1cc(/C=C2/SC(=S)N(Cc3ccccc3)C2=O)cc(Cl)c1O	-47.2	.	-29.4	.	.	.	.
COc1ccccc1NS(=O)(=O)c1cc(NC(=O)CNC(=O)c2ccccc2)ccc1C	3.9	-2.7	10.9*	.	.	.	.	PLCg1 ctr=-6.5;PLCbeta3 conf=-4.0
COc1ccc(N(C(=O)c2ccc(Cl)cc2)C2=CC3CCC(C2)N3C)cc1 (stereo not drawn)	-0.2	5.4	0.2	41.6*	.	.	.	UCH37 reconfirm=-0.2
CCOC(=O)c1c(=O)n(O)c2ccc(C)cc2[n+]1[O-]	-7.2	-7.6	-6.8	39.4*	.	.	.	UCH37 reconfirm=13.0
O=C(CCCN1C(=O)/C(=C/c2ccco2)SC1=S)Nc1cccc(C(=O)O)c1	-12.2	36.6*	10.6*	9.5	-3.2	45.4*	0.5	PLCg1 ctr=9.4;PLCbeta3 conf=-14.0
N#C/C(=C(/O)COC(=O)COc1cccc(Br)c1)c1nc2ccccc2[nH]1	-42.5	41.7*	-22.9	3.7	37.0	-12.4	25.3
Cc1ccc(N2NC(=O)/C(=C/c3ccc(-c4ccc(Cl)c(C(=O)O)c4)o3)C2=O)cc1	-3.6	2.7	-4.0	5.5	.	.	.
Cc1c(CCOC(=O)CC23CC4CC(CC(C)(C4)C2)C3)sc[n+]1CC(=O)c1ccccc1	1.0	4.3	6.6	2.2	.	.	.
COc1ccc(C(=O)Nc2ccc(/C(C)=N/NC(=O)c3ccncc3)cc2)cc1	-7.7	84.8*	-0.2	.	44.6*	i	-5.3
Cc1c(NC(=O)CN2CCN(c3ccccc3)CC2)c(=O)n(-c2ccccc2)n1C	3.9	0.0	-0.2	-0.4	.	.	.
C=CCN(CC=C)CC(O)Cn1c2ccccc2c2ccccc21 (stereo not drawn)	0.3	-1.1	0.8	5.1	.	.	.
O=C(CN1C(=O)/C(=C/c2ccco2)SC1=S)Nc1ccc(C(=O)O)c(O)c1	-12.8	91.1*	57.9*	10.1	42.7*	35.1	1.9	PLCg1 ctr=40.1*;PLCbeta3 conf=-13.3
S=C(c1cn(CCOc2ccccc2)c2ccccc12)N1CCCC1	1.2	21.0	-2.5	2.1	.	.	.

High-throughput results (PubChem BioAssay)
